Reference: ChEMBL document CHEMBL1212777, “Novel VIM metallo-beta-lactamase variant from clinical isolates of Enterobacteriaceae from Algeria” (2010)
Values after ≈ are worked out from the molar mass of the structure shown.

Experiments:
Type in all cases: functional
Escherichia coli [1] = test: Antimicrobial activity against Escherichia coli 138 expressing beta-lactamase VIM-19 by microdilution method
Summary of the method: (§1)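 Clinical isolates from intensive care patients. MICs by dilution on Mueller-Hinton agar, inoculum 10^4 CFU per spot, read after growth and interpreted by CA-SFM guidelines. Where the line names an inhibitor, it was held at a fixed level: clavulanic acid 2 μg/ml, tazobactam 4 μg/ml, or EDTA 0.4 mM.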

Escherichia coli [2] = test: Antimicrobial activity against Escherichia coli 2603 strain expressing beta-lactamase VIM-19 by microdilution method; summary of the method: as §1
Klebsiella pneumoniae [3] = test: Antimicrobial activity against Klebsiella pneumoniae 2878 strain expressing beta-lactamase VIM-19 by microdilution method; summary of the method: as §1
Klebsiella pneumoniae [4] = test: Antimicrobial activity against Klebsiella pneumoniae 6828 strain expressing beta-lactamase VIM-19 by microdilution method; summary of the method: as §1
Providencia stuartii [5] = test: Antimicrobial activity against Providencia stuartii 6858 strain expressing beta-lactamase VIM-19 by microdilution method; summary of the method: as §1
Escherichia coli [6] = test: Antimicrobial activity against Escherichia coli C600 2878 transconjugate expressing beta-lactamase VIM-19 by microdilution method
Summary of the method: (§2)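 MIC by dilution on Mueller-Hinton agar, inoculum 10^4 CFU per spot, interpreted by CA-SFM guidelines. Inhibitor combinations where tested: clavulanic acid 2 μg/ml, tazobactam 4 μg/ml, EDTA 0.4 mM. Transconjugants came from rifampin-resistant E. coli C600 selected on rifampin 300 μg/ml plus cefotaxime 0.5 μg/ml. Transformants came from electroporation into E. coli DH5α selected on cefotaxime 0.5 μg/ml.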

Escherichia coli [7] = test: Antimicrobial activity against Escherichia coli DH5alpha 2878 transformant expressing beta-lactamase VIM-19 by microdilution method; summary of the method: as §2
Escherichia coli [8] = test: Antimicrobial activity against Escherichia coli DH5alpha harbouring plasmid BK-VIM-19 expressing beta-lactamase VIM-19 by microdilution method; summary of the method: as §2
Escherichia coli [9] = test: Antimicrobial activity against Escherichia coli harbouring plasmid BK-CMV expressing beta-lactamase VIM-19 by microdilution method; summary of the method: as §2
Escherichia coli [10] = test: Antimicrobial activity against Escherichia coli 138 expressing beta-lactamase VIM-19 by microdilution method in presence of 0.4 mM EDTA; summary of the method: as §2
Escherichia coli [11] = test: Antimicrobial activity against Escherichia coli 2603 strain expressing beta-lactamase VIM-19 by microdilution method in presence of 0.4 mM EDTA; summary of the method: as §1
Klebsiella pneumoniae [12] = test: Antimicrobial activity against Klebsiella pneumoniae 2878 strain expressing beta-lactamase VIM-19 […] in presence of 0.4 mM EDTA
Klebsiella pneumoniae [13] = test: Antimicrobial activity against Klebsiella pneumoniae 6828 strain expressing beta-lactamase VIM-19 by microdilution method in presence of 0.4 mM EDTA; summary of the method: as §1
Providencia stuartii [14] = test: Antimicrobial activity against Providencia stuartii 6858 strain expressing beta-lactamase VIM-19 by microdilution method in presence of 0.4 mM EDTA; summary of the method: as §1
Escherichia coli [15] = test: Antimicrobial activity against Escherichia coli C600 2878 transconjugate expressing beta-lactamase VIM-19 by microdilution method in presence of 0.4 mM EDTA
Summary of the method: (§3)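 Rifampin-resistant E. coli C600 recipient mated with the clinical strain. Transconjugants were selected on agar with rifampin 300 μg/ml plus cefotaxime 0.5 μg/ml. MICs by dilution on Mueller-Hinton agar, inoculum 10^4 CFU per spot, CA-SFM interpretation. Inhibitor at a fixed level: clavulanic acid 2 μg/ml or EDTA 0.4 mM.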

Escherichia coli [16] = test: Antimicrobial activity against Escherichia coli DH5alpha 2878 transformant expressing beta-lactamase VIM-19 by microdilution method in presence of 0.4 mM EDTA; summary of the method: as §2
Escherichia coli [17] = test: Antimicrobial activity against Escherichia coli DH5alpha harbouring plasmid BK-VIM-19 expressing beta-lactamase VIM-19 by microdilution method in presence of 0.4 mM EDTA; summary of the method: as §2
Escherichia coli [18] = test: Antimicrobial activity against Escherichia coli harbouring plasmidBK-CMV expressing beta-lactamase VIM-19 […] in presence of 0.4 mM EDTA
Escherichia coli [19] = test: Antimicrobial activity against Escherichia coli 138 expressing beta-lactamase VIM-19 by microdilution method in presence of 2 ug/ml clavulanic acid; summary of the method: as §1
Escherichia coli [20] = test: Antimicrobial activity against Escherichia coli 2603 strain expressing beta-lactamase VIM-19 by microdilution method in presence of 2 ug/ml clavulanic acid; summary of the method: as §1
Klebsiella pneumoniae [21] = test: Antimicrobial activity against Klebsiella pneumoniae 2878 strain expressing beta-lactamase VIM-19 by microdilution method in presence of 2 ug/ml clavulanic acid; summary of the method: as §1
Klebsiella pneumoniae [22] = test: Antimicrobial activity against Klebsiella pneumoniae 6828 strain expressing beta-lactamase VIM-19 by microdilution method in presence of 2 ug/ml clavulanic acid; summary of the method: as §1
Providencia stuartii [23] = test: Antimicrobial activity against Providencia stuartii 6858 strain expressing beta-lactamase VIM-19 by microdilution method in presence of 2 ug/ml clavulanic acid; summary of the method: as §1
Escherichia coli [24] = test: Antimicrobial activity against Escherichia coli C600 2878 transconjugate expressing beta-lactamase VIM-19 by microdilution method in presence of 2 ug/ml clavulanic acid; summary of the method: as §3
Escherichia coli [25] = test: Antimicrobial activity against Escherichia coli DH5alpha 2878 transformant expressing beta-lactamase VIM-19 by microdilution method in presence of 2 ug/ml clavulanic acid; summary of the method: as §2
Escherichia coli [26] = test: Antimicrobial activity against Escherichia coli DH5alpha harbouring plasmid BK-VIM-19 expressing beta-lactamase VIM-19 by microdilution method in presence of 2 ug/ml clavulanic acid; summary of the method: as §2
Escherichia coli [27] = test: Antimicrobial activity against Escherichia coli harbouring plasmidBK-CMV expressing beta-lactamase VIM-19 […] in presence of 2 ug/ml clavulanic acid

SMILES | MIC (Escherichia coli [1]) | MIC (Escherichia coli [2]) | MIC (Klebsiella pneumoniae [3]) | MIC (Klebsiella pneumoniae [4]) | MIC (Providencia stuartii [5]) | MIC (Escherichia coli [6]) | MIC (Escherichia coli [7]) | MIC (Escherichia coli [8]) | MIC (Escherichia coli [9]) | MIC (Escherichia coli [10]) | MIC (Escherichia coli [11]) | MIC (Klebsiella pneumoniae [12]) | MIC (Klebsiella pneumoniae [13]) | MIC (Providencia stuartii [14]) | MIC (Escherichia coli [15]) | MIC (Escherichia coli [16]) | MIC (Escherichia coli [17]) | MIC (Escherichia coli [18]) | further results
C[C@@H](O)[C@H]1C(=O)N2C(C(=O)O)=C(S[C@@H]3CN[C@H](C(=O)Nc4cccc(C(=O)O)c4)C3)[C@H](C)[C@H]12 | 32 µg/mL (≈ 67.3 µM) | 16 µg/mL (≈ 33.6 µM) | 64 µg/mL (≈ 135 µM) | 16 µg/mL (≈ 33.6 µM) | 32 µg/mL (≈ 67.3 µM) | 1 µg/mL (≈ 2.1 µM) | 8 µg/mL (≈ 16.8 µM) | 4 µg/mL (≈ 8.41 µM) | < 0.12 µg/mL | 0.25 µg/mL | < 0.12 µg/mL | 0.25 µg/mL | < 0.12 µg/mL | < 0.12 µg/mL | < 0.12 µg/mL | < 0.12 µg/mL | < 0.12 µg/mL | < 0.12 µg/mL | –
CO/N=C(\C(=O)N[C@@H]1C(=O)N2C(C(=O)[O-])=C(C[N+]3(C)CCCC3)CS[C@H]12)c1csc(N)n1 | 64 µg/mL (≈ 133 µM) | 4 µg/mL (≈ 8.32 µM) | 64 µg/mL (≈ 133 µM) | 4 µg/mL (≈ 8.32 µM) | 2 µg/mL (≈ 4.16 µM) | – | 4 µg/mL (≈ 8.32 µM) | – | < 0.12 µg/mL | – | – | – | – | – | – | – | – | – | –
CC1(C)S[C@@H]2[C@H](NC(=O)[C@H](N)c3ccc(O)cc3)C(=O)N2[C@H]1C(=O)O [AMOXICILLIN] | > 2050 µg/mL | > 2050 µg/mL | > 2050 µg/mL | > 2050 µg/mL | > 2050 µg/mL | > 2050 µg/mL | > 2050 µg/mL | > 2050 µg/mL | 4 µg/mL (≈ 10.9 µM) | – | – | – | – | – | – | – | – | – | MIC (Escherichia coli [19]): > 2050 µg/mL; MIC (Escherichia coli [20]): > 2050 µg/mL; MIC (Klebsiella pneumoniae [21]): > 2050 µg/mL; MIC (Klebsiella pneumoniae [22]): > 2050 µg/mL; MIC (Providencia stuartii [23]): > 2050 µg/mL; MIC (Escherichia coli [24]): > 2050 µg/mL; MIC (Escherichia coli [25]): > 2050 µg/mL; MIC (Escherichia coli [26]): > 2050 µg/mL; MIC (Escherichia coli [27]): 4 µg/mL
C[C@H]1[C@H](NC(=O)/C(=N\OC(C)(C)C(=O)O)c2csc(N)n2)C(=O)N1S(=O)(=O)O [AZTREONAM] | 128 µg/mL (≈ 294 µM) | 64 µg/mL (≈ 147 µM) | 16 µg/mL (≈ 36.7 µM) | 8 µg/mL (≈ 18.4 µM) | 2 µg/mL (≈ 4.59 µM) | – | 16 µg/mL (≈ 36.7 µM) | – | – | 128 µg/mL | 64 µg/mL | 16 µg/mL | 8 µg/mL | – | 4 µg/mL | 16 µg/mL | – | – | –
CO/N=C(\C(=O)N[C@@H]1C(=O)N2C(C(=O)O)=C(COC(C)=O)CS[C@H]12)c1csc(N)n1 [CEFOTAXIME] | 512 µg/mL (≈ 1120 µM) | 256 µg/mL (≈ 562 µM) | 256 µg/mL (≈ 562 µM) | 128 µg/mL (≈ 281 µM) | 128 µg/mL (≈ 281 µM) | 64 µg/mL (≈ 141 µM) | 256 µg/mL (≈ 562 µM) | 128 µg/mL (≈ 281 µM) | 0.06 µg/mL (≈ 0.132 µM) | 32 µg/mL | 4 µg/mL | 4 µg/mL | 4 µg/mL | 2 µg/mL | 1 µg/mL | 1 µg/mL | 0.06 µg/mL | 0.06 µg/mL | –
CO[C@@]1(NC(=O)Cc2cccs2)C(=O)N2C(C(=O)O)=C(COC(N)=O)CS[C@@H]21 [CEFOXITIN] | 512 µg/mL (≈ 1200 µM) | 512 µg/mL (≈ 1200 µM) | 512 µg/mL (≈ 1200 µM) | 128 µg/mL (≈ 299 µM) | 128 µg/mL (≈ 299 µM) | 128 µg/mL (≈ 299 µM) | 256 µg/mL (≈ 599 µM) | 128 µg/mL (≈ 299 µM) | 4 µg/mL (≈ 9.36 µM) | – | – | – | – | – | – | – | – | – | –
